Values after ≈ are worked out from the molar mass of the structure shown.

Assay type in all cases: functional
In test [1] the test system is Aspergillus flavus. Briefly: Antimicrobial activity against Aspergillus flavus after 48 hrs by broth microdilution method. Put shortly:
(§1)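 Fungi were grown on Sabouraud dextrose agar. Inocula were prepared in Sabouraud liquid medium at 37 °C for 12 h, then diluted in RPMI-1640 with L-glutamine, MOPS-buffered at pH 7. Compounds were made as 1000 µg/mL stocks in 50% DMSO/H₂O and tested as two-fold dilutions from 500 µg/mL. Sealed plates were incubated at 37 °C for 48 h in a humid chamber. MIC was the lowest concentration without visible turbidity.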

The subject of test [2] is Enterococcus faecalis. Briefly: Antimicrobial activity against Enterococcus faecalis after 24 hrs by broth microdilution method. The essentials: (§2)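 Broth microdilution. Bacteria were grown on Mueller-Hinton agar and diluted in Mueller-Hinton broth. Compounds were made as 1000 µg/mL stocks in 50% DMSO/H₂O and added to wells as two-fold dilutions starting at 500 µg/mL, then inoculated. Sealed plates were incubated at 37 °C for 24 h in a humid chamber. MIC was the lowest concentration with no visible turbidity.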

The subject of test [3] is Candida albicans. The experiment in a line: Antimicrobial activity against Candida albicans after 48 hrs by broth microdilution method. The essentials:
as §1

Test [4] deals with Klebsiella aerogenes. The experiment in a line: Antimicrobial activity against Enterobacter aerogenes after 24 hrs by broth microdilution method. The essentials:
as §2

The test system of test [5] is Candida parapsilosis. Briefly: Antimicrobial activity against Candida parapsilosis after 48 hrs by broth microdilution method. Particulars: Lodderomyces parapsilosis. Put shortly: as §1
Test [6] concerns Escherichia coli. The experiment in a line: Antimicrobial activity against Escherichia coli after 24 hrs by broth microdilution method. The essentials: as §2
In test [7] the test system is Staphylococcus aureus. Briefly: Antimicrobial activity against Staphylococcus aureus after 24 hrs by broth microdilution method. Put shortly:
as §2

Test [8] concerns Nannizzia gypsea. Briefly: Antimicrobial activity against Microsporum gypseum after 48 hrs by broth microdilution method. Put shortly:
as §1

Test [9] has as its system Pseudomonas aeruginosa. Briefly: Antimicrobial activity against Pseudomonas aeruginosa after 24 hrs by broth microdilution method. The essentials: as §2
The test system of test [10] is Priestia megaterium. The experiment in a line: Antimicrobial activity against Bacillus megaterium after 24 hrs by broth microdilution method. Put shortly: as §2

Take `COc1ccc2ncc(-c3nc4sc5cc(F)ccc5n4c3Nc3ccc(F)cc3)cc2c1`: the MIC in test [1] stood at 15.3 µg/mL (≈ 33.4 µM); in [2], 11.2 µg/mL (≈ 24.4 µM); in [3], 11.2 µg/mL (≈ 24.4 µM); in [4], 13.4 µg/mL (≈ 29.3 µM); in test [5], 13.6 µg/mL (≈ 29.6 µM); in [6] it was 10.4 µg/mL (≈ 22.7 µM). Also, the MIC in test [7] was found to be 12.4 µg/mL (≈ 27.1 µM); in [8] it was 17.5 µg/mL (≈ 38.2 µM); in test [9] it was 11.9 µg/mL (≈ 25.9 µM); in test [10], 19.1 µg/mL (≈ 41.8 µM).
On to `Cc1ccc2ncc(-c3nc4sc5cc(F)ccc5n4c3Nc3ccc(F)cc3)cc2c1`, for which the MIC in [1] amounted to 13.4 µg/mL (≈ 30.2 µM); in test [2] it was 9.45 µg/mL (≈ 21.4 µM); in [3], 12.2 µg/mL (≈ 27.5 µM); in test [4] it was 9.57 µg/mL (≈ 21.6 µM); in test [5], 14.4 µg/mL (≈ 32.6 µM); in test [6] it was 10.4 µg/mL (≈ 23.5 µM). In addition, the MIC in test [7] came to 8.63 µg/mL (≈ 19.5 µM); in test [8] it was 18.4 µg/mL (≈ 41.6 µM); in test [9], 9.66 µg/mL (≈ 21.8 µM); in test [10], 18.6 µg/mL (≈ 42.1 µM).
As to `Fc1ccc(Nc2c(-c3c[nH]c4ccc(Br)cc34)nc3sc4cc(F)ccc4n23)cc1`, the minimum inhibitory concentration (MIC) was 2.13 µg/mL (≈ 4.3 µM) in test [1]; 0.87 µg/mL (≈ 1.76 µM) in [2]; 2.23 µg/mL (≈ 4.5 µM) in test [3]; 0.32 µg/mL (≈ 0.646 µM) in test [4]; 2.32 µg/mL (≈ 4.68 µM) in test [5]; 0.44 µg/mL (≈ 0.888 µM) in test [6]. For the same compound, the MIC was 0.18 µg/mL (≈ 0.363 µM) in test [7], 3.15 µg/mL (≈ 6.36 µM) in test [8], 0.53 µg/mL (≈ 1.07 µM) in test [9] and 1.69 µg/mL (≈ 3.41 µM) in test [10].
Consider `Fc1ccc(Nc2c(-c3c[nH]c4ccc(F)cc34)nc3sc4cc(F)ccc4n23)cc1`, for which the MIC in test [1] came out at 1.15 µg/mL (≈ 2.65 µM); in [2], 0.41 µg/mL (≈ 0.944 µM); in test [3] it was 1.15 µg/mL (≈ 2.65 µM); in test [4], 0.23 µg/mL (≈ 0.529 µM); in test [5], 1.24 µg/mL (≈ 2.85 µM); in [6], 0.14 µg/mL (≈ 0.322 µM). Also, the minimal inhibitory concentration (MIC) amounted to 0.18 µg/mL (≈ 0.414 µM) in test [7], 1.23 µg/mL (≈ 2.83 µM) in [8], 0.11 µg/mL (≈ 0.253 µM) in test [9] and 1.52 µg/mL (≈ 3.5 µM) in test [10].
Regarding `Cc1ccc2[nH]cc(-c3nc4sc5cc(F)ccc5n4c3Nc3ccc(F)cc3)c2c1`, the MIC amounted to 14.6 µg/mL (≈ 33.8 µM) in test [1]; 9.17 µg/mL (≈ 21.3 µM) in test [2]; 14.6 µg/mL (≈ 34 µM) in test [3]; 14.6 µg/mL (≈ 34 µM) in [4]; 16.5 µg/mL (≈ 38.3 µM) in test [5]; 14.5 µg/mL (≈ 33.7 µM) in [6]. The MIC in test [7] was found to be 10.1 µg/mL (≈ 23.5 µM); in [8], 10.5 µg/mL (≈ 24.5 µM); in test [9], 16.2 µg/mL (≈ 37.6 µM); in [10], 22.1 µg/mL (≈ 51.5 µM).
For the compound `COc1ccc2c(c1)sc1nc(-c3c[nH]c4ccc(Br)cc34)c(Nc3ccc(F)cc3)n12`, the MIC is 3.21 µg/mL (≈ 6.33 µM) in test [1]; 10.6 µg/mL (≈ 20.8 µM) in [2]; 4.12 µg/mL (≈ 8.12 µM) in test [3]; 8.13 µg/mL (≈ 16 µM) in test [4]; 5.63 µg/mL (≈ 11.1 µM) in test [5]; 8.12 µg/mL (≈ 16 µM) in test [6]. Also, the MIC came to 7.33 µg/mL (≈ 14.4 µM) in test [7], 4.14 µg/mL (≈ 8.16 µM) in [8], 9.69 µg/mL (≈ 19.1 µM) in test [9] and 13.2 µg/mL (≈ 26.1 µM) in test [10].
Regarding `COc1ccc2[nH]cc(-c3nc4sc5cc(F)ccc5n4c3Nc3ccc(F)cc3)c2c1`, the MIC in test [1] stood at 15.5 µg/mL (≈ 34.8 µM); in [2], 19.5 µg/mL (≈ 43.8 µM); in test [3], 17.5 µg/mL (≈ 39.2 µM); in test [4] it was 17.8 µg/mL (≈ 40 µM); in [5], 16.6 µg/mL (≈ 37.2 µM); in [6] it was 19.7 µg/mL (≈ 44.1 µM). In addition, the MIC in test [7] came out at 17.4 µg/mL (≈ 38.9 µM); in test [8], 19.6 µg/mL (≈ 44 µM); in test [9] it was 18.5 µg/mL (≈ 41.5 µM); in test [10] it was 23.4 µg/mL (≈ 52.5 µM).

The values above are taken from ChEMBL document CHEMBL1773057, “Design, synthesis and in vitro antimicrobial evaluation of novel Imidazo[1,2-a]pyridine and imidazo[2,1-b][1,3]benzothiazole motifs” (2011).
